{"source": "paper PMC6944734", "about": "(Alzheimer's & Dementia : Translational Research & Clinical …, 2019)", "system": "primary mouse neuronal cultures", "assay": "Synaptic recordings", "type": "cell-based", "details": "compared with the control", "summary_of_the_method": "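Primary neurons from E18 mouse embryos plated at 10 K per well on coverslips. At DIV 11–13, sister coverslips from the same pups were treated 24 or 72 h before recording with DMSO (n = 4), γ-secretase inhibitor DAPT (n = 5) or test compound (n = 4), and all recorded the same day. Spontaneous miniature events analysed for frequency, interevent interval, amplitude and decay. Access resistance 2–14 MΩ.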"}
{"molecule": "C[C@H](NC(=O)Cc1cc(F)cc(F)c1)C(=O)N[C@H](C(=O)OC(C)(C)C)c1ccccc1", "note": "[difluorphenacetyl-alanyl phenylglycine t-butyl ester]", "values": [{"measurement": "Single quantum (amplitudes below 20 pA) and multiquantal (~35–45 pA) releases", "result": "significantly more"}]}
